Published values pooled from the literature.
Each line is one published result; the experiments were not run side by side.
Target: Leukocyte tyrosine kinase receptor (LTK, Homo sapiens, UniProt P29376)

For `Cc1cnc(Nc2ccc(C(=O)N3CCC(N4CCCC4)CC3)cc2)nc1-c1cc2ccccc2s1`, the remaining binding was 85% (binding, competition with immobilised ligand; 1 µM).
The remaining binding of `C[C@H]1CCN(c2nccc(-c3cnn4ncccc34)n2)C1` is reported as 91% (binding; 1 µM).
`O=C(NCC1CCOCC1)c1n[nH]cc1NC(=O)c1c(F)cccc1F` has a remaining binding of 100% (binding, competition with immobilised ligand; 1 µM).
`CC(C)CC(=O)N1CCc2nc(-c3ccc(Br)cc3)nc(N(C)Cc3ccccc3)c2C1` has a remaining binding of 91% (cell-free assay, competition with immobilised ligand; 0.1 µM).
For `O=C(c1ccc(Nc2nccc(-c3cc4ccccc4s3)n2)cc1)N1CCC(N2CCCC2)CC1`, the remaining binding was 100% (binding, competition with immobilised ligand; 1 µM).
For `COc1ccc2c(c1)O[C@H](c1ccc(OC)c(OC)c1)C[C@@H]2NC(=O)C1(c2ccc3c(c2)OC(F)(F)O3)CC1`, the remaining binding was 100% (cell-free assay, competition with immobilised ligand; 1 µM).
`C=CC(=O)N1CCC(C(=O)NCC(=O)N2CCN(c3nc(-c4cnc(N)nc4C(F)F)nc(N4CCOCC4)n3)CC2)CC1` gave a remaining binding of 100% (binding, competition with immobilised ligand; 1 µM).
With `CNC(=O)[C@@H]1CC[C@@H](n2c(-c3ccc4cnccc4c3)nc3ccc(C(=O)NCc4cccc(C(N)=O)c4)cc32)C1` the remaining binding was 89% (binding, competition with immobilised ligand; 1 µM).
With `CN(C)c1nccc(-c2cnn3ncccc23)n1` the remaining binding was 92% (binding; 1 µM).
For `O=C(NCCCN1CCOCC1)c1ccc(Nc2ncc(Cl)c(-c3ccc(Cl)s3)n2)cc1`, the remaining binding was 100% (binding, competition with immobilised ligand; 1 µM).
With `COc1ncc2cc3ccccc3nc2c1C#N` the remaining binding was 100% (cell-free assay, competition with immobilised ligand; 5 µM).
The remaining binding of `N[C@H]1CCN(c2nccc(-c3cnn4ncccc34)n2)C1` is reported as 100% (binding; 1 µM).
With `O=C1CCc2cc(Nc3cc(OC4CCOCC4)c([N+](=O)[O-])cc3Cl)ccc2N1` the remaining binding was 100% (cell-free assay, competition with immobilised ligand; 1 µM).
With `C[C@@H](c1ccc(-n2cnc3c(N)ncnc32)cc1)N1CCc2nn(C)c(Cc3ccccc3)c2C1=O` the remaining binding was 87% (binding, competition with immobilised ligand; 0.1 µM).
The remaining binding of `Cc1nc(Cc2cccc(C(F)(F)F)c2)sc1-c1ccc(C(N)=O)nc1` is reported as 100% (cell-free assay, competition with immobilised ligand; 1 µM).
`CN(c1nccc(-c2cnn3ncccc23)n1)C1CC1` gave a remaining binding of 100% (binding; 1 µM).
With `CN([C@@H]1CCc2c(CC(=O)O)c3cc(S(C)(=O)=O)ccc3n2C1)S(=O)(=O)c1ccc(F)cc1` the remaining binding was 100% (cell-free assay, competition with immobilised ligand; 1 µM).
For `c1cncc(-c2cccc(Nc3nccc(NC4CCCCC4)n3)c2)c1`, the remaining binding was 68% (binding, competition with immobilised ligand; 10 µM).
`CC1CCCN1c1nccc(-c2cnn3ncccc23)n1` (stereo not shown) has a remaining binding of 100% (binding; 1 µM).
The remaining binding of `CC(=O)C1=C(C)N(c2cccc(C(F)(F)F)c2)C(=O)N[C@@H]1c1ccc(C#N)nc1` is reported as 92.6% (cell-free assay, competition with immobilised ligand; 1 µM).
`F[C@@H]1CCN(c2nccc(-c3cnn4ncccc34)n2)C1` has a remaining binding of 92% (binding; 1 µM).
For `O=C(NS(=O)(=O)c1ccc(NCC2CCOCC2)c([N+](=O)[O-])c1)c1ccc(N2CCN(Cc3ccc(C(F)(F)F)cc3-c3ccc(Cl)cc3)CC2)cc1Oc1cnc2[nH]ccc2c1`, the remaining binding was 100% (cell-free assay, competition with immobilised ligand; 1 µM).
